From the RNAGym collection of RNA variant scans (doi:10.1126/science.aae0568)
Variants at the floor of the assay were thinned out.

B1: tRNA (parent)
chain: GUUCCGUUGGCGUAAUGGUAACGCGUCUCCCUCCUAAGGAGAAGACUGCGGGUUCGAGUCCCGUACGGAACG

Variants of: B1
Assay: yeast fitness relative to wild type (ratio to wild type); higher = fitter; tRNA-Arg(CCU), competitive growth, 37 C, YPD
Procedure, shortened: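 Amplicons of the tRNA-Arg(CCU) gene were sequenced, 100-nucleotide paired-end, from the start population and from each end population of a pooled yeast competition. The competition, in six parallel replicates, lasted 24 hours in YPD at 37°C. Fitness relative to wild type was calculated from changes in genotype frequencies. Genotypes had to have ≥ 100 starting reads, and estimates < 0.5 were set to 0.5.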
With C22G A45G the yeast fitness was 0.867. For C22G C31A U47C C49G G63C A69U, the yeast fitness was at most 0.5. For C22G C29A A43C C60G, the yeast fitness was at most 0.5. C22A C29A C66A gave a yeast fitness of 0.513. Variant C22G C24G G50A A69C has a yeast fitness of 0.574. With C22G C27U G68A the yeast fitness was 0.623. Work on C22G C27G U59C C62U U64C G68U yielded a yeast fitness of at most 0.5. With C22G C31G A69C the yeast fitness was 0.566. For C22A C62U, the yeast fitness was 0.935. C22G C61G C62U showed a yeast fitness of at most 0.5. C22A C61U showed a yeast fitness of 0.864. C22G C27A G63A showed a yeast fitness of at most 0.5. Work on C22G C24U A37C G51C C55U A70U yielded a yeast fitness of at most 0.5. Work on C22G C31G C62U A70U yielded a yeast fitness of at most 0.5. Variant C22A C30A C31U G68C has a yeast fitness of at most 0.5. For C22G C24A G68C, the yeast fitness was at most 0.5. C22G A45C A65C gave a yeast fitness of at most 0.5. C22G A42U G50U showed a yeast fitness of 0.523. For C22G A42U C62A, the yeast fitness was at most 0.5. C22G C29A A42C gave a yeast fitness of 0.542. Variant C22A G23A C33U C34G G67C A69C has a yeast fitness of at most 0.5. In the case of C22G A45U U47A, the yeast fitness is reported as at most 0.5. C22G G23C G39A A45C C49U C61U G68A showed a yeast fitness of at most 0.5. C22G A43U U64C gave a yeast fitness of 0.611. In the case of C22G G25A C61U, the yeast fitness is reported as 0.647. C22G C31A C49G G63C gave a yeast fitness of 0.545. C22A G67A gave a yeast fitness of 0.888. With C22A G67C the yeast fitness was 0.701. Variant C22G G23C C27A U28C has a yeast fitness of 0.533. C22A C34U U35G C61U gave a yeast fitness of at most 0.5. In the case of C22G C62U A69U, the yeast fitness is reported as 0.591. C22G C29A U53A gave a yeast fitness of at most 0.5. With C22G C34G the yeast fitness was 0.612. Variant C22G C34A has a yeast fitness of 0.757. For C22G C24G C29U C33U A37C G52A C61U, the yeast fitness was at most 0.5. C22G C24G G50A A70U gave a yeast fitness of at most 0.5. C22A U28C showed a yeast fitness of 0.852. C22A U28G showed a yeast fitness of 0.625. C22G C49U C66U showed a yeast fitness of 0.666. C22G A37C U54C gave a yeast fitness of at most 0.5. With C22G C27G C29G C34A A43U U54C A65U the yeast fitness was at most 0.5. Variant C22G A57G has a yeast fitness of 0.676. Variant C22G A57C has a yeast fitness of 0.684. In the case of C22A U47C C55G, the yeast fitness is reported as 0.536. In the case of C22G C29G A36C G39C C46G G52A, the yeast fitness is reported as at most 0.5. C22G C62A showed a yeast fitness of 0.787. For C22G G23C G50C C55A C60A, the yeast fitness was at most 0.5. Work on C22G C31U C66G yielded a yeast fitness of 0.512. Variant C22G C31A A43G A70U has a yeast fitness of at most 0.5. With C22G C27G C31G C61G A69C the yeast fitness was at most 0.5. Variant C22G C30A A42C G58A has a yeast fitness of at most 0.5. For C22G C31A A43G, the yeast fitness was at most 0.5. In the case of C22A G51C C60U, the yeast fitness is reported as at most 0.5. With C22A G23A C33U A42U the yeast fitness was at most 0.5. C22A U26A C29G C34G A65G A69C gave a yeast fitness of at most 0.5. For C22G A40C A43U, the yeast fitness was at most 0.5. Work on C22G C24U U64C yielded a yeast fitness of 0.538. With C22A C29U C49U the yeast fitness was 0.622. With C22A C33G A37G the yeast fitness was at most 0.5. Variant C22G A37G C60A A70G has a yeast fitness of 0.501. C22G C24U C29U C30G G63C gave a yeast fitness of at most 0.5. Work on C22G C24G yielded a yeast fitness of 0.595. For C22G C24U, the yeast fitness was 0.894. Variant C22G A40U U54A has a yeast fitness of at most 0.5. For C22G C55A, the yeast fitness was 0.712. C22G C55G showed a yeast fitness of 0.585. For C22G C27A A65G, the yeast fitness was at most 0.5. Work on C22A U26C U47C A57G C66A yielded a yeast fitness of 0.565. With C22A C33G A43C C55A C62U the yeast fitness was at most 0.5. C22A C29G C62A A69U gave a yeast fitness of at most 0.5. C22G G23A gave a yeast fitness of 0.644. In the case of C22G C34U C49U C55G C62U, the yeast fitness is reported as at most 0.5. With C22A U28A G39C the yeast fitness was at most 0.5. Work on C22A G23A C34U A57C C66U A69C yielded a yeast fitness of 0.548. C22G A45U G48C A57C G67U showed a yeast fitness of at most 0.5. With C22G C33U A42U A43G C61A the yeast fitness was at most 0.5. C22G G23C A43C G50C A70U gave a yeast fitness of 0.517. For C22G C49U G56A, the yeast fitness was 0.797. C22A C55U A65U gave a yeast fitness of at most 0.5. C22G C34A A40C A45U showed a yeast fitness of 0.665. Variant C22G C33A C49G has a yeast fitness of 0.592. C22A G23C G67U showed a yeast fitness of at most 0.5. C22A U28G C49A C61A showed a yeast fitness of at most 0.5.
